SMILES strings stand for the structures. Where only a bound is given, the exact number is not on record here.

Data set [1] is described as follows: Cytotoxicity against human HuH5.2 cells assessed as reduction in cell viability after 72 hrs by MTS assay. It counts as cell-based, Huh-5-2. The gist of the method: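 Huh 5-2 cells carrying the genotype 1b I389luc-ubi-neo/NS3-3'/5.1 replicon were seeded at 6 500 cells/well in medium without Geneticin one day ahead. Compounds (DMSO stock) were added as 1:5 four-step or 1:2 eight-step dilutions for 72 h at 37 °C.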
(Tetrazolium assays rely on reduction of a dye to a coloured formazan, in cell work by metabolically active cells.)

Data set [2] can be described thus: Selectivity index, ratio of CC50 for human HuH5.2 cells to EC50 for HCV genotype 1b infected in human HuH5.2 cells with persistent I389luc-ubi-neo/NS3-3'/5.1 replicon. In general terms: In antiviral work, replicon cells carry a viral genome segment that copies itself.
The test system of a further data set is Hepatitis C virus. The experiment in a line: Antiviral activity against HCV genotype 1b infected in human HuH5.2 cells with persistent I389luc-ubi-neo/NS3-3'/5.1 replicon after 72 hrs by luciferase reporter gene assay. The note with it: Huh-5-2, 72 h. The data set is classed as functional, cell-based, Hepacivirus hominis. The method in brief: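 Huh 5-2 cells carrying the genotype 1b I389luc-ubi-neo/NS3-3'/5.1 replicon were seeded at 6 500 cells/well in Geneticin-free DMEM/10% FCS and left overnight. Compounds from DMSO stocks were added in a four-step 1-to-5 series for the first screen or an eight-step 1-to-2 series for dose-response curves, then 72 h at 37 °C. Luciferase luminescence after lysis, as % of untreated controls, gave EC50; mean of ≥2 experiments.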

Usually CC50 stands for the concentration at which the toxic effect on the cells reaches its halfway point. `COc1ccc(S(=O)(=O)NCCC(=O)N2CCN(C(=O)CCNS(=O)(=O)c3ccc(OC)cc3)CC2)cc1`: the cytotoxic concentration (CC50) at 72 h in data set [1] is > 87.9 µM.

For orientation: EC50 means the concentration that produces a half-maximal response. A low value points to greater potency. Take `Cc1ccc(S(=O)(=O)NCCCN2CCN(CCCNS(=O)(=O)c3ccccc3)CC2)cc1`: the CC50 at 72 h in data set [1] amounted to 138 µM. Moreover, the “Ratio CC50/EC50” value in data set [2] worked out at 5.3. The same compound gave an EC50 in the data set with Hepatitis C virus of 26.3 µM.

On to `O=S(=O)(NCCCN1CCN(CCCNS(=O)(=O)c2ccc(-c3ccccc3)cc2)CC1)c1ccc(Cl)cc1`, for which the CC50 at 72 h in data set [1] came out at 4.43 µM. Moreover, the “Ratio CC50/EC50” value in data set [2] stood at 2.1. In the data set on Hepatitis C virus, the EC50 is 2.12 µM.

For orientation: EC90 means the concentration at which the effect reaches the 90% level. Turning to `Cc1ccc(S(=O)(=O)NCCCN2CCN(CCCNS(=O)(=O)c3ccc(C(C)(C)C)cc3)CC2)cc1`, the 50% cytotoxic concentration (CC50) at 72 h in data set [1] is 14.6 µM. Also, the “Ratio CC50/EC50” value in data set [2] was 4.2. In the data set with Hepatitis C virus, this compound gave an EC50 of 3.5 µM and an EC90 of 9.44 µM.

As to `O=S(=O)(NCCCN1CCCCC1)c1ccc(Cl)cc1`, the 50% cytotoxic concentration (CC50) at 72 h in data set [1] stood at 145 µM. Besides, in data set [2], the “Ratio CC50/EC50” value is on record as 2.3. In addition, the half-maximal effective concentration (EC50) with Hepatitis C virus came out at 61.9 µM.

Turning to `COc1ccc(S(=O)(=O)NCCN2CCN(CCNS(=O)(=O)c3ccc(OC)c(OC)c3)CC2)cc1OC`, the CC50 at 72 h in data set [1] was > 87.3 µM. The “Ratio CC50/EC50” value in data set [2] is on record as >1. Further, in the data set with Hepatitis C virus, it took 85.8 µM to reach a half-maximal effect (EC50) and the EC90 was > 87.3 µM.

On to `O=S(=O)(NCCCN1CCN(CCCNS(=O)(=O)c2cccs2)CC1)c1cccs1`, for which, in data set [1], the CC50 at 72 h is > 203 µM. For the same compound, the “Ratio CC50/EC50” value in data set [2] is >3.3. In the data set on Hepatitis C virus, the 50% effective concentration (EC50) worked out at 62 µM and it took 156 µM to reach the 90% level (EC90).

As to `Cc1ccc(S(=O)(=O)NCCCN2CCN(CCCNS(=O)(=O)c3ccc(Cl)cc3)CC2)cc1`, the CC50 at 72 h in data set [1] was found to be 48.8 µM. Also, the “Ratio CC50/EC50” value in data set [2] is on record as 4.9. Also, in the data set on Hepatitis C virus, the EC50 is 9.93 µM and the EC90 stood at 36 µM.

For `O=C(CCNS(=O)(=O)c1ccccc1)N1CCN(CCCNS(=O)(=O)c2ccccc2)CC1`, the CC50 at 72 h in data set [1] is > 202 µM. In the data set with Hepatitis C virus, the concentration for a half-maximal effect (EC50) was > 202 µM and the EC90 was > 202 µM.

`O=S(=O)(NCCCN1CCN(CCNS(=O)(=O)c2ccc(Cl)cc2)CC1)c1ccc(Cl)cc1`: in data set [1], the CC50 at 72 h came to 32.3 µM. Moreover, in data set [2], the “Ratio CC50/EC50” value came out at 4.9. Further, the midpoint of the response with Hepatitis C virus, the EC50, lay at 6.59 µM.

As for `O=S(=O)(NCCCN1CCN(CCCNS(=O)(=O)c2ccccc2Cl)CC1)c1ccccc1Cl`, the half-maximal cytotoxic concentration (CC50) at 72 h in data set [1] is > 182 µM.

For `O=S(=O)(NCCCN1CCN(CCNS(=O)(=O)c2ccccc2)CC1)c1ccccc1`, in data set [1], the cytotoxic concentration (CC50) at 72 h is > 214 µM. In addition, in data set [2], the “Ratio CC50/EC50” value was >3.1. Also, in the data set on Hepatitis C virus, the response was half-maximal at 69.2 µM (EC50) and the 90% effect concentration (EC90) amounted to 212 µM.

With `Cc1ccc(S(=O)(=O)NCCCN2CCN(C(=O)CCNS(=O)(=O)c3ccc(C)cc3)CC2)cc1`, the half-maximal cytotoxic concentration (CC50) at 72 h in data set [1] is > 191 µM. Further, the “Ratio CC50/EC50” value in data set [2] is given as >3. In the data set on Hepatitis C virus, the concentration giving a half-maximal response (EC50) was 64.3 µM and it took 173 µM to reach the 90% level (EC90).

Consider `COc1ccc(S(=O)(=O)NCCCN2CCN(CCCNS(=O)(=O)c3ccc(OC)cc3)CC2)cc1`, for which the cytotoxic concentration (CC50) at 72 h in data set [1] is > 92.5 µM. In addition, in the data set on Hepatitis C virus, the EC50 was > 92.5 µM and the EC90 was > 92.5 µM.

Take `O=C1NC(=O)/C(=C\c2ccc(-c3ccc(Cl)cc3Cl)o2)S1`: the CC50 at 72 h in data set [1] was 33.4 µM. The “Ratio CC50/EC50” value in data set [2] is 2.5. The EC50 in the data set on Hepatitis C virus turned out to be 13.2 µM.

Regarding `O=S(=O)(NCCNc1ccc(NCCNS(=O)(=O)c2ccc(Cl)cc2)cc1)c1ccc(Cl)cc1`, the CC50 at 72 h in data set [1] stood at 22 µM. The “Ratio CC50/EC50” value in data set [2] worked out at 1.8. Besides, the EC50 in the data set with Hepatitis C virus came to 12.1 µM.

Regarding `CC(C)Oc1ccc(/C=N/N=C2/NC(=O)C(CC(=O)O)S2)cc1` (centres undefined), the CC50 at 72 h in data set [1] is > 149 µM. In data set [2], the “Ratio CC50/EC50” value is on record as >1.1. Moreover, a half-maximal response with Hepatitis C virus (EC50) required 127 µM.

Regarding `COc1ccc(-c2ccc(/C=N/NC(=O)COc3cc(C)ccc3C)o2)cc1Cl`, in data set [1], the CC50 at 72 h was > 121 µM. In data set [2], the “Ratio CC50/EC50” value is reported as >4.5. In the data set with Hepatitis C virus, the midpoint of the response, the EC50, lay at 26.4 µM and the EC90 was > 121 µM.

Consider `CC(C)(C)c1ccc(C(=O)Oc2ccc3c(-c4ccccc4C(=O)O)c4ccc(=O)cc-4oc3c2)cc1`, for which, in data set [1], the CC50 at 72 h was > 102 µM. Moreover, in the data set on Hepatitis C virus, the concentration giving a half-maximal response (EC50) is > 102 µM and the EC90 is > 102 µM.

With `O=[N+]([O-])c1ccc(S(=O)(=O)NCCCN2CCN(CCCNS(=O)(=O)c3ccc([N+](=O)[O-])cc3)CC2)cc1`, in data set [1], the cytotoxic concentration (CC50) at 72 h amounted to 77.4 µM. In addition, the “Ratio CC50/EC50” value in data set [2] was found to be 4.4. In the data set with Hepatitis C virus, the EC50 worked out at 18.1 µM and the 90% effect concentration (EC90) came out at 61.1 µM.

In the case of `Cc1ccc(S(=O)(=O)NCCCN2CCN(CCCNS(=O)(=O)c3ccc(-c4ccccc4)cc3)CC2)cc1`, the CC50 at 72 h in data set [1] came to 6.55 µM. Further, the “Ratio CC50/EC50” value in data set [2] stood at 3.3. In the data set with Hepatitis C virus, this compound registered an EC50 of 1.98 µM.

For `CC(=O)c1ccc(NC(=O)CSc2nnc(NC(=O)CCc3ccccc3)s2)cc1`, in data set [1], the CC50 at 72 h was > 113 µM. In addition, in the data set with Hepatitis C virus, the concentration for a half-maximal effect (EC50) is > 113 µM and the 90% effect concentration (EC90) is > 113 µM.

As for `O=C1N/C(=N/N=C/c2ccccc2O)SC1Cc1ccc(Br)cc1` (centres undefined), in data set [1], the CC50 at 72 h is 15.7 µM. Further, the “Ratio CC50/EC50” value in data set [2] worked out at 1.5. The compound further registered a half-maximal effective concentration (EC50) in the data set on Hepatitis C virus of 10.4 µM.

`COc1ccc(OC)c(S(=O)(=O)NCCCN2CCN(CCCNS(=O)(=O)c3cc(OC)ccc3OC)CC2)c1`: in data set [1], the CC50 at 72 h was > 83.2 µM. In the data set on Hepatitis C virus, the 50% effective concentration (EC50) is > 83.2 µM and the concentration for an effect of 90% (EC90) is > 83.2 µM.

With `O=c1nc2n(-c3cccc(Br)c3)c3ccccc3cc-2c(=O)[nH]1`, the CC50 at 72 h in data set [1] is > 136 µM. Moreover, the “Ratio CC50/EC50” value in data set [2] is on record as >1.6. The compound also showed an EC50 in the data set with Hepatitis C virus of 81.7 µM.

Consider `COc1ccc(S(=O)(=O)NCCC(=O)N2CCN(C(=O)CCNS(=O)(=O)c3ccc(OC)c(OC)c3)CC2)cc1OC`, for which the 50% cytotoxic concentration (CC50) at 72 h in data set [1] was > 159 µM. In addition, in the data set with Hepatitis C virus, the half-maximal effective concentration (EC50) was > 159 µM and the concentration for an effect of 90% (EC90) is > 159 µM.

Take `COc1ccc(OC)c(S(=O)(=O)NCCC(=O)N2CCN(C(=O)CCNS(=O)(=O)c3cc(OC)ccc3OC)CC2)c1`: the CC50 at 72 h in data set [1] is > 79.5 µM. Also, the EC50 in the data set on Hepatitis C virus was > 79.5 µM.

In the case of `O=S(=O)(NCCN1CCN(CCNS(=O)(=O)c2ccccc2)CC1)c1ccccc1`, the CC50 at 72 h in data set [1] is > 110 µM. In addition, the EC50 in the data set with Hepatitis C virus is > 110 µM.

On to `O=C(NCCCN1CCN(CCCNC(=O)c2ccc(Cl)cc2)CC1)c1ccc(Cl)cc1`, for which, in data set [1], the CC50 at 72 h was > 209 µM. For the same compound, in the data set with Hepatitis C virus, the EC50 is > 209 µM and the EC90 is > 209 µM.

For `CC(CC(=O)O)CC(=O)Nc1cccnc1` (centres undefined), the CC50 at 72 h in data set [1] is > 225 µM. For the same compound, in the data set with Hepatitis C virus, the 50% effective concentration (EC50) was > 225 µM and the EC90 is > 225 µM.

As to `Cc1ccc(S(=O)(=O)NCCN2CCN(CCNS(=O)(=O)c3ccc(C)cc3)CC2)cc1`, in data set [1], the 50% cytotoxic concentration (CC50) at 72 h is > 104 µM. Also, in the data set with Hepatitis C virus, the concentration giving a half-maximal response (EC50) was > 104 µM and the concentration for an effect of 90% (EC90) was > 104 µM.

Consider `O=S(=O)(NCCCN1CCN(CCCNS(=O)(=O)c2cccnc2)CC1)c1cccnc1`, for which, in data set [1], the CC50 at 72 h is > 207 µM. Moreover, in the data set with Hepatitis C virus, the 50% effective concentration (EC50) was > 207 µM and the EC90 was > 207 µM.

Consider `COc1ccc(S(=O)(=O)NCCN2CCN(CCNS(=O)(=O)c3ccc(OC)cc3)CC2)cc1`, for which, in data set [1], the 50% cytotoxic concentration (CC50) at 72 h is > 97.5 µM. In the data set with Hepatitis C virus, the EC50 was > 97.5 µM and the EC90 is > 97.5 µM.

In the case of `CCC[C@H](NC(=O)[C@@H]1[C@H]2CCC[C@H]2CN1C(=O)[C@@H](NC(=O)[C@@H](NC(=O)c1cnccn1)C1CCCCC1)C(C)(C)C)C(=O)C(=O)NC1CC1`, the Ratio CC50/EC50 in data set [2] was 58.8.

As for `COc1ccc(OC)c(S(=O)(=O)NCCN2CCN(CCNS(=O)(=O)c3cc(OC)ccc3OC)CC2)c1`, the half-maximal cytotoxic concentration (CC50) at 72 h in data set [1] is > 87.3 µM. The half-maximal effective concentration (EC50) with Hepatitis C virus was > 87.3 µM.
